# Results published in paper PMC3525873 (British Journal of Pharmacology, 2012).
# Legend:
# Format in all cases: cell-based
# NFAT = test: GFP-NFAT translocation in RBL-2H3 cells; conditions: 10 μM, thapsigargin 1 μM then 2 mM Ca2+ re-addition
# Method in brief: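 RBL-2H3 cells electroporated with GFP-NFAT (20 μg DNA, 300 V, 275 μF) 12–18 h beforehand, on coverslips. In nominally Ca2+-free buffer, stores depleted with 1 μM thapsigargin for 5 min, then 2 mM CaCl2 added. Test compound at 10 μM in all buffers. Basal taken before depletion. Cells fixed in paraformaldehyde with DAPI-stained nuclei. Nuclear/cytosolic GFP intensity ratio measured; ≥18 cells per condition.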
# [1] = molecular target: STIM1/Orai1-mediated SOCE (Rattus norvegicus, UniProt Q5M848); test: Fura-2 Ca2+ re-addition, thapsigargin-depleted native RBL-2H3 cells
# STIM1/Orai1-mediated SOCE, sequence (Q5M848 whole entry, the tested form may be a part): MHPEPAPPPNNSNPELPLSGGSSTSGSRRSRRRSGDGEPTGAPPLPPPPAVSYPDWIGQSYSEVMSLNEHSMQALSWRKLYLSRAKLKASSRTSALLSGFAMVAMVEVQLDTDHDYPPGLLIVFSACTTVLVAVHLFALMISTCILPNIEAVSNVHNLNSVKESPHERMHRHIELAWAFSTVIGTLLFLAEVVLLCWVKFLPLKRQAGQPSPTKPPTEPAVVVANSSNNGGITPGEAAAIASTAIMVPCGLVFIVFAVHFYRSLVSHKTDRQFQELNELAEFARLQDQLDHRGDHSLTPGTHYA
# Method in brief: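 Native RBL-2H3 cells were loaded with 2 μM Fura-2-AM for 45 min and perfused in Ca2+-free extracellular solution at room temperature. Stores depleted with 1 μM thapsigargin for 5 min. Test compound present ≥5 min before and throughout. Ca2+ entry evoked by 2 mM Ca2+ re-addition; 340/380 nm ratio read (510 nm emission). Inhibition expressed as % of control peak entry. IC50 by 4-parameter logistic fit; 3–5 experiments, 29–80 cells.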
# RBL-2H3 cells = test: Degranulation assay; conditions: ionomycin 0.4 μM
# Method in brief: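 RBL-2H3 cells grown to confluency, washed in RBL-2H3 buffer with 2 mM CaCl2, all incubations at 37°C. Test compound (3 or 10 μM) for 15 min, then ionomycin 0.4 μM final for 30 min. Stopped with 0.4 M glycine (pH 10.7), A405 read. Untreated and 2% triton-lysed cells served as basal/maximal references. n = 3 passages.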
# TRPC3 = molecular target: T1, TRPC3 (Homo sapiens, UniProt Q13507); test: Patch-clamp of TRPC3 currents in HEK293 cells transiently expressing TRPC3; conditions: 3 μM pre-incubation, carbachol
# T1 sequence (Q13507 74-921 limits assumed): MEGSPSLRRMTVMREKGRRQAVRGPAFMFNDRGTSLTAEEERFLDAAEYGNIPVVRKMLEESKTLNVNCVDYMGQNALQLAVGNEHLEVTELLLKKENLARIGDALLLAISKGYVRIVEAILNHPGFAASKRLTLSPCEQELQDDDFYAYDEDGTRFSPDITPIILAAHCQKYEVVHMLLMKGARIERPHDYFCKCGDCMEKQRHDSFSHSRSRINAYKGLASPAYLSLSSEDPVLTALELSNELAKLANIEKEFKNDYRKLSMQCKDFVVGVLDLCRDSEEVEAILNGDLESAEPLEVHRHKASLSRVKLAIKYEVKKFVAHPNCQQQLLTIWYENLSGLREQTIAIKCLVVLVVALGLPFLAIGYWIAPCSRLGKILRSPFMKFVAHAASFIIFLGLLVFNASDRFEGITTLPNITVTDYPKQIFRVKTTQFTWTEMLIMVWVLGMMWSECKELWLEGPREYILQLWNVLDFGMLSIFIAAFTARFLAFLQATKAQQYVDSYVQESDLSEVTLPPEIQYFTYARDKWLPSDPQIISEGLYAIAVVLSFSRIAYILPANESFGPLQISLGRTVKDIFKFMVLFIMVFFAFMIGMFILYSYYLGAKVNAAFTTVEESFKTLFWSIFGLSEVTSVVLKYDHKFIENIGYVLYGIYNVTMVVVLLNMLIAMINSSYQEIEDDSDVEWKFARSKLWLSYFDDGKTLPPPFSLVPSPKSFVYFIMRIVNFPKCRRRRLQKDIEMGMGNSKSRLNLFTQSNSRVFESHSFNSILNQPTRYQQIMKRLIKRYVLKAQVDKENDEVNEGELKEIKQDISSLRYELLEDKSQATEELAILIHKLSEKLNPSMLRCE
# [2] = molecular target: CRAC currents in native RBL-2H3 cells (Rattus norvegicus, UniProt Q5M848); test: Patch-clamp of CRAC currents in native RBL-2H3 cells; conditions: for Effect on CRAC Ca2+ entry-mediating conductance: 3 μM pre-incubation
# CRAC currents in native RBL-2H3 cells, sequence (Q5M848 whole entry): as the sequence (Q5M848 whole entry, the tested form may be a part) above
# Method in brief: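 Whole-cell recording of native RBL-2H3 cells at room temperature. Stores depleted passively by 20 mM EGTA in the Cs-methanesulphonate pipette solution (pH 7.2). Bath contained 20 mM CaCl2 (pH 7.4). Ramps from −90 to +90 mV over 1 s, holding +30 mV. Test compound at 3 μM, pre-incubated or applied acutely. Net current (minus basal) read at −85 mV 300 s after break-in; n ≥ 6 cells.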
# STIM1/Orai1 = STIM1/Orai1 (Homo sapiens, UniProt Q96D31)
# STIM1/Orai1, sequence (Q96D31 whole entry, species assumed): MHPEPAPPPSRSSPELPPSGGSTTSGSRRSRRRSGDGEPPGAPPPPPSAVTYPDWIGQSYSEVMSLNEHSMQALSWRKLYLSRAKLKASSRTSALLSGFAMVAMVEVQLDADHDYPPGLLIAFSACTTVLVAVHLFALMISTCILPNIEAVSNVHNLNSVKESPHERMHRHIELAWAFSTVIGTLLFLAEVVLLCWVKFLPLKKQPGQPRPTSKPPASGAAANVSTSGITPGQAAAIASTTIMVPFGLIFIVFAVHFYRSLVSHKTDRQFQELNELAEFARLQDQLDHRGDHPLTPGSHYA
# STIM1/Orai1, sequence (Q13586 23-685 partner, species assumed): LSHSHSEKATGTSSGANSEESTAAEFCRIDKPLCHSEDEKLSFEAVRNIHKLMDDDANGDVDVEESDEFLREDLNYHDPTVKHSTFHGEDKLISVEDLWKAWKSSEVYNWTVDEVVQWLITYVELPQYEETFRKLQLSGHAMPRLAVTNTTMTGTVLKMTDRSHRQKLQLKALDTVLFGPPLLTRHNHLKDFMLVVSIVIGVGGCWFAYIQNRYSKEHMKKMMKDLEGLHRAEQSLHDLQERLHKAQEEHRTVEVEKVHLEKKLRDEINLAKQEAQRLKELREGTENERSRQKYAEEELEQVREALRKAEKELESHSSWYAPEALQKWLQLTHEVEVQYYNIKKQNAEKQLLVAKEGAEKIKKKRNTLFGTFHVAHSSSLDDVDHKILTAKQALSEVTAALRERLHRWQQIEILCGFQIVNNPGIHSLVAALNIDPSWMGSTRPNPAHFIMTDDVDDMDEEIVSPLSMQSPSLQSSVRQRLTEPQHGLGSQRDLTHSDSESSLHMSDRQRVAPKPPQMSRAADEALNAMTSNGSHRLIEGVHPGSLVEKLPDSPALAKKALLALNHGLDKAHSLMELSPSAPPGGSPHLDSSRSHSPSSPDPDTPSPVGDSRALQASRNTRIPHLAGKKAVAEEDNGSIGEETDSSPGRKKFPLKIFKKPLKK
# Method in brief: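 Whole-cell recording at room temperature in HEK293 transiently co-expressing CFP-STIM1 and YFP-Orai1. CRAC activated by 20 mM EGTA in the pipette with 10 mM CaCl2 in the bath. Bath then switched to divalent-free solution to carry Na+ current. Test compound (10 μM) applied acutely; current followed over time; n = 4 cells.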
Compound,Effect on NFAT translocation (NFAT),IC50 [1] [nM],"Higher potency in SOCE model than in TRPC3-ROCE model, orders of magnitude ([1]; RBL-2H3 SOCE vs TRPC3 ROCE) [OM]","Higher potency in SOCE model than in TRPC3-ROCE model ([1]; ratio of IC50 values, RBL-2H3 SOCE vs TRPC3 ROCE)",Effect on ionomycin-initiated degranulation (RBL-2H3 cells; 3 μM),Effect on ionomycin-initiated degranulation (RBL-2H3 cells; 10 μM),Effect on TRPC3 Ca2+ entry-mediating conductance (TRPC3),Effect on CRAC Ca2+ entry-mediating conductance [2],"Effect on divalent-free sodium current through CRAC pore (STIM1/Orai1; 10 μM, divalent-free conditions)","Effect on reconstituted CRAC pore currents upon acute administration (STIM1/Orai1; HEK293 expressing STIM1 and Orai1, passive store depletion with EGTA)","Effect on native CRAC currents upon acute administration ([2]; acute administration, 3 μM, native RBL-2H3 cells)"
"Cc1nnsc1C(=O)Nc1ccc(-n2nc(C(F)(F)F)cc2C(F)(F)F)cc1 [Pyr2, N-(4-(3,5-bis(trifluoromethyl)-1H-pyrazole-1-yl)phenyl)-4-methyl-1,2,3-thiadiazole-5-carboxamide]",clearly inhibited NFAT translocation,590,0.85,sevenfold,substantially reduced degranulation,suppressed responses down to basal levels,completely eliminated,completely eliminated,–,–,–
"CCOC(=O)c1cnn(-c2ccc(NC(=O)C(Cl)=C(Cl)Cl)cc2)c1C(F)(F)F [Pyr3, ethyl 1-(4-(2,3,3-trichloroacrylamido)phenyl)-5-(trifluoromethyl)-1H-pyrazole-4-carboxylate]",clearly inhibited NFAT translocation,–,–,–,substantially reduced degranulation,suppressed responses down to basal levels,completely eliminated,completely eliminated,affecting sodium influx through it,"acutely blocks a reconstituted CRAC pore in a dose-dependent, non-reversible manner",rapidly suppresses
